# In ChEMBL document CHEMBL1153560, “In vitro activities of doripenem and six comparator drugs against 423 aerobic and anaerobic bacterial isolates from infected diabetic foot wounds” (2008):
# Legend:
# Format in all cases: functional
# [1] = test system: Anaerocolumna aminovalerica; assay: Antibacterial activity against Clostridium aminovalericum isolated from patient with diabetic foot infection after 44 to 48 hrs by agar dilution method
# How it was run: (§1)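 CLSI M11-A7 agar dilution: serial twofold drug dilutions made on the test day and added to molten agar. Spots of 10^5 CFU were applied by replicator, with drug-free control plates inoculated before and after each set. Incubation was 44 to 48 h at 37°C in an anaerobic chamber. MIC was the lowest concentration giving no growth or a marked change in growth versus controls.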
# Clostridium cadaveris [2] = assay: Antibacterial activity against Clostridium cadaveris isolated from patient with diabetic foot infection after 44 to 48 hrs by agar dilution method; how it was run: as §1
# [3] = test system: Enterocloster clostridioformis; assay: Antibacterial activity against Clostridium clostridioforme isolated from patient with diabetic foot infection after 44 to 48 hrs by agar dilution method; how it was run: as §1
# [Clostridium] innocuum = Antibacterial activity against Clostridium innocuum isolated from patient with diabetic foot infection after 44 to 48 hrs by agar dilution method; how it was run: as §1
# Anaerococcus tetradius = assay: Antibacterial activity against Anaerococcus tetradius isolated from patient with diabetic foot infection after 44 to 48 hrs by agar dilution method; how it was run: as §1
# [4] = test system: Peptostreptococcus anaerobius; assay: Antibacterial activity against Peptostreptococcus anaerobius isolated from patient with diabetic foot infection after 44 to 48 hrs by agar dilution method; how it was run: as §1
# [5] = test system: Staphylococcus lugdunensis; assay: Antibacterial activity against Staphylococcus lugdunensis isolated from patient with diabetic foot infection after 18 to 24 hrs by broth microdilution method
# How it was run: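 Subcultured on Trypticase soy blood agar, then broth microdilution in cation-adjusted Mueller-Hinton broth. Trays were made in-house with serial twofold drug dilutions and stored at −70°C. Inoculum was colonies from overnight growth, final approximately 5 × 10^5 CFU/ml. MIC was read after 18 to 24 h at 37°C. QC strains: S. aureus ATCC 29213 and E. coli ATCC 25922.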
# Corynebacterium xerosis = assay: Antibacterial activity against Corynebacterium xerosis isolated from patient with diabetic foot infection assessed as percent resistant isolates after 48 hrs by broth microdilution method
# How it was run: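 Isolates subcultured on Trypticase soy blood agar. Broth microdilution in cation-adjusted Mueller-Hinton broth with lysed horse blood, using in-house twofold dilution trays stored at −70°C. Inoculum from overnight colonies at about 5 × 10^5 CFU/ml final. Read after 18 to 24 h at 37°C, up to 48 h for some Corynebacterium strains.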
# [6] = test system: Staphylococcus haemolyticus; assay: Antibacterial activity against Staphylococcus haemolyticus isolated from patient with diabetic foot infection assessed as percent resistant isolates after 18 to 24 hrs by broth microdilution method
# [7] = test system: Staphylococcus lugdunensis; assay: Antibacterial activity against Staphylococcus lugdunensis isolated from patient with diabetic foot infection assessed as percent resistant isolates after 18 to 24 hrs by broth microdilution method
# How it was run: (§2)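 Aerobes subcultured on Trypticase soy blood agar, then broth microdilution in cation-adjusted Mueller-Hinton broth. Trays prepared in-house with twofold dilutions and stored at −70°C. Overnight colonies suspended to about 5 × 10^5 CFU/ml final. Read after 18 to 24 h at 37°C. QC strains included S. aureus ATCC 29213 and E. coli ATCC 25922.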
# Bacteroides ovatus = assay: Antibacterial activity against Bacteroides ovatus isolated from patient with diabetic foot infection assessed as percent resistant isolates after 44 to 48 hrs by agar dilution method
# How it was run: (§3)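 Agar dilution per CLSI M11-A7. Twofold drug dilutions made on the test day and added to molten agar. Replicator-applied inoculum of 10^5 CFU/spot. Drug-free control plates inoculated before and after each drug set. Incubation at 37°C for 44 to 48 h, anaerobic chamber. MIC taken as the lowest concentration giving no growth or a marked change in growth versus controls.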
# Phocaeicola vulgatus = assay: Antibacterial activity against Bacteroides vulgatus isolated from patient with diabetic foot infection after 44 to 48 hrs by agar dilution method; how it was run: as §1
# Parabacteroides merdae = assay: Antibacterial activity against Parabacteroides merdae isolated from patient with diabetic foot infection after 44 to 48 hrs by agar dilution method; how it was run: as §1
# [8] = test system: Porphyromonas asaccharolytica; assay: Antibacterial activity against Porphyromonas asaccharolyticus isolated from patient with diabetic foot infection after 44 to 48 hrs by agar dilution method; how it was run: as §1
# Porphyromonas somerae = assay: Antibacterial activity against Porphyromonas somerae isolated from patient with diabetic foot infection assessed as percent resistant isolates after 44 to 48 hrs by agar dilution method; how it was run: as §3
# Prevotella bivia = assay: Antibacterial activity against Prevotella bivia isolated from patient with diabetic foot infection assessed as percent resistant isolates after 44 to 48 hrs by agar dilution method; how it was run: as §3
# Corynebacterium striatum = assay: Antibacterial activity against Corynebacterium striatum isolated from patient with diabetic foot infection after 48 hrs by broth microdilution method
# How it was run: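 Isolates were subcultured on Trypticase soy blood agar. Broth microdilution used cation-adjusted Mueller-Hinton broth with lysed horse blood, in-house trays of twofold drug dilutions stored at −70°C. Colonies from overnight growth gave a final inoculum of about 5 × 10^5 CFU/ml. Trays were read after 18 to 24 h at 37°C, up to 48 h for some strains.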
# Clostridium cadaveris [9] = assay: Antibacterial activity against Clostridium cadaveris isolated from patient with diabetic foot infection assessed as percent resistant isolates after 44 to 48 hrs by agar dilution method; how it was run: as §3
# [10] = test system: Enterocloster clostridioformis; assay: Antibacterial activity against Clostridium clostridioforme isolated from patient with diabetic foot infection assessed as percent resistant isolates after 44 to 48 hrs by agar dilution method; how it was run: as §3
# [11] = test system: Clostridium malenominatum; assay: Antibacterial activity against Clostridium malenominatum isolated from patient with diabetic foot infection assessed as percent resistant isolates after 44 to 48 hrs by agar dilution method; how it was run: as §3
# Anaerococcus vaginalis = assay: Antibacterial activity against Anaerococcus vaginalis isolated from patient with diabetic foot infection assessed as percent resistant isolates after 44 to 48 hrs by agar dilution method; how it was run: as §3
# Escherichia coli = assay: Antibacterial activity against Escherichia coli isolated from patient with diabetic foot infection assessed as percent resistant isolates after 18 to 24 hrs by broth microdilution method; how it was run: as §2
# Klebsiella aerogenes [12] = assay: Antibacterial activity against Enterobacter aerogenes isolated from patient with diabetic foot infection assessed as percent resistant isolates after 18 to 24 hrs by broth microdilution method; how it was run: as §2
# Klebsiella aerogenes [13] = assay: Antibacterial activity against Enterobacter aerogenes isolated from patient with diabetic foot infection after 18 to 24 hrs by broth microdilution method
# How it was run: (§4)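 Isolates were subcultured on Trypticase soy blood agar and tested by broth microdilution in cation-adjusted Mueller-Hinton broth. In-house trays of twofold drug dilutions were stored at −70°C. Overnight colonies gave a final inoculum of about 5 × 10^5 CFU/ml. Plates were read after 18 to 24 h at 37°C.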
# Enterobacter cloacae = assay: Antibacterial activity against Enterobacter cloacae isolated from patient with diabetic foot infection after 18 to 24 hrs by broth microdilution method; how it was run: as §4
# Proteus mirabilis = assay: Antibacterial activity against Proteus mirabilis isolated from patient with diabetic foot infection after 18 to 24 hrs by broth microdilution method; how it was run: as §4
# Proteus vulgaris = assay: Antibacterial activity against Proteus vulgaris isolated from patient with diabetic foot infection after 18 to 24 hrs by broth microdilution method; how it was run: as §4
compound,measurement,setting,value
CCC[C@@H]1C[C@@H](C(=O)N[C@@H]([C@H]2O[C@H](SC)[C@H](O)[C@@H](O)[C@H]2O)[C@H](C)Cl)N(C)C1 [CLINDAMYCIN],MIC50,[1],0.5 µg/mL
same,MIC90,[1],16 µg/mL
same,MIC50,Clostridium cadaveris [2],0.5 µg/mL
same,MIC90,Clostridium cadaveris [2],16 µg/mL
same,MIC50,[3],0.5 µg/mL
same,MIC90,[3],16 µg/mL
same,MIC50,[Clostridium] innocuum,0.5 µg/mL
same,MIC90,[Clostridium] innocuum,16 µg/mL
same,MIC50,Anaerococcus tetradius,0.125 µg/mL
same,MIC90,Anaerococcus tetradius,64 µg/mL
same,MIC50,[4],0.125 µg/mL
same,MIC90,[4],0.5 µg/mL
same,MIC50,[5],0.125 µg/mL
same,MIC90,[5],> 64 µg/mL
same,Activity,Corynebacterium xerosis,78%
same,Activity,[6],13%
same,Activity,[7],13%
same,Activity,Bacteroides ovatus,20%
same,MIC50,Phocaeicola vulgatus,2 µg/mL
same,MIC90,Phocaeicola vulgatus,> 64 µg/mL
same,MIC50,Parabacteroides merdae,2 µg/mL
same,MIC90,Parabacteroides merdae,> 64 µg/mL
same,MIC50,[8],≤ 0.03 µg/mL
same,MIC90,[8],64 µg/mL
same,Activity,Porphyromonas somerae,12%
same,Activity,Prevotella bivia,21%
same,MIC50,Corynebacterium striatum,2 µg/mL
same,MIC90,Corynebacterium striatum,> 64 µg/mL
same,Activity,Clostridium cadaveris [9],23%
same,Activity,[10],23%
same,Activity,[11],23%
same,Activity,Anaerococcus vaginalis,18%
C[C@@H](O)[C@H]1C(=O)N2C(C(=O)O)=C(S[C@@H]3CN[C@H](CNS(N)(=O)=O)C3)[C@H](C)[C@H]12 [DORIPENEM],MIC50,[1],0.06 µg/mL
same,MIC90,[1],1 µg/mL
same,MIC50,Clostridium cadaveris [2],0.06 µg/mL
same,MIC90,Clostridium cadaveris [2],1 µg/mL
same,MIC50,[3],0.06 µg/mL
same,MIC90,[3],1 µg/mL
same,MIC50,[Clostridium] innocuum,0.06 µg/mL
same,MIC90,[Clostridium] innocuum,1 µg/mL
same,MIC50,Anaerococcus tetradius,≤ 0.015 µg/mL
same,MIC90,Anaerococcus tetradius,0.06 µg/mL
same,MIC50,[4],0.06 µg/mL
same,MIC90,[4],0.25 µg/mL
same,Activity,Escherichia coli,0%
same,Activity,Klebsiella aerogenes [12],0%
same,MIC50,[5],0.125 µg/mL
same,MIC90,[5],0.125 µg/mL
same,Activity,[6],73%
same,Activity,[7],0%
same,Activity,Bacteroides ovatus,0%
same,MIC50,Phocaeicola vulgatus,0.25 µg/mL
same,MIC90,Phocaeicola vulgatus,1 µg/mL
same,MIC50,Parabacteroides merdae,0.25 µg/mL
same,MIC90,Parabacteroides merdae,1 µg/mL
same,MIC50,[8],≤ 0.015 µg/mL
same,MIC90,[8],0.03 µg/mL
same,Activity,Porphyromonas somerae,0%
same,Activity,Prevotella bivia,0%
same,MIC50,Klebsiella aerogenes [13],0.06 µg/mL
same,MIC90,Klebsiella aerogenes [13],0.25 µg/mL
same,MIC50,Enterobacter cloacae,0.06 µg/mL
same,MIC90,Enterobacter cloacae,0.25 µg/mL
same,MIC50,Proteus mirabilis,0.125 µg/mL
same,MIC90,Proteus mirabilis,0.25 µg/mL
same,MIC50,Proteus vulgaris,0.125 µg/mL
same,MIC90,Proteus vulgaris,0.25 µg/mL
same,MIC50,Corynebacterium striatum,0.125 µg/mL
same,MIC90,Corynebacterium striatum,0.25 µg/mL
same,Activity,Clostridium cadaveris [9],0%
same,Activity,[10],0%
same,Activity,[11],0%
same,Activity,Anaerococcus vaginalis,0%
